Assay outcomes: PubChem, The Scripps Research Institute Molecular Screening Center
Hits are enriched below; roughly 2.8% of the tested compounds scored in any of these assays.
HTRA1 inhibitor – HTRA1 serine protease inhibitors, primary screen, biochemical, fluorescence polarization, HTS; recombinant HTRA1, FP-rhodamine activity-based probe; inhibition, % at 5.96 µM; 340,000 compounds, 0.5% hits; AID 504803, 2011; in the data active = inhibition above about 36%;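 also: 0% = enzyme with DMSO and 100% = wells lacking enzyme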
PAFAH1B3 inh – PAFAH1B3 enzyme inhibitors, primary screen, biochemical, fluorescence polarization, human | Platelet-activating factor acetylhydrolase IB subunit alpha1 (Homo sapiens), Q15102 | recombinant PAFAH1B3, FP-rhodamine probe | inhibition, % at 3.39 µM | 340,000 compounds, 0.28% hits;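 active = inhibition above the screen-wide average of all tested compounds plus 3 SD, cut at about 25% in these data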;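 also: 0% = enzyme with DMSO only and 100% = wells lacking PAFAH1B3 protein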
mABHD4 FP – ABHD4 inhibitors, primary screen, biochemical, fluorescence polarization, mouse; 370,000 compounds, 0.54% hits; AID 720543, 2013; (Lyso)-N-acylphosphatidylethanolamine lipase (Mus musculus), Q8VD66; purified mABHD4, FP-Rh probe fluorescence polarization; inhibition, % at 8.92 µM;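 active = inhibition exceeding the mean over every tested compound plus 3 SD, cut at about 30% in these data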;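 also: 0% = plate median of compound wells and 100% = S159A mutant with DMSO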
Target sequence (Q8VD66 whole entry, looked up): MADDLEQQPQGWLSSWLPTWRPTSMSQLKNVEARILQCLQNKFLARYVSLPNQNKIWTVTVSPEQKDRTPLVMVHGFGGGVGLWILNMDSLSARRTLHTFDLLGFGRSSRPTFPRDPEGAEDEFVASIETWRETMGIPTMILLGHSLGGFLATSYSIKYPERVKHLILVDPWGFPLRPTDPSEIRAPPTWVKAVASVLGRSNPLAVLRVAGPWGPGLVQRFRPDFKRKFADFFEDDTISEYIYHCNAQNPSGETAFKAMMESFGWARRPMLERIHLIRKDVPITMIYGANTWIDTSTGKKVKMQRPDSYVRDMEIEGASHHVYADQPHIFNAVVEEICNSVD
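Test system: mouse ABHD4 enzyme, wild type. Reagent: FP-Rh fluorescent activity-based probe, added after compound pre-incubation. Timing: pre-incubation 45 min, probe exposure 60 min, at 25 °C. Technique: FP readout, ex 525 nm / em 598 nm. Benchmarks: high control S159A mutant with DMSO, low control median of compound wells.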
pPAFAH inh – pPAFAH enzyme inhibitors, primary screen, biochemical, fluorescence polarization, human. recombinant pPAFAH, FP-rhodamine probe fluorescence polarization. AID 463082, 2010. inhibition, % at 3.39 µM. Platelet-activating factor acetylhydrolase (Homo sapiens), Q13093. 330,000 compounds, 1.5% hits;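 active = inhibition above the mean inhibition across the screen plus 3 SD, cut at about 25% in these data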;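 also: inhibitors block binding of the rhodamine activity-based probe so polarization drops; 0% = enzyme with DMSO and 100% = wells lacking pPAFAH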
Target sequence (Q13093 whole entry, looked up): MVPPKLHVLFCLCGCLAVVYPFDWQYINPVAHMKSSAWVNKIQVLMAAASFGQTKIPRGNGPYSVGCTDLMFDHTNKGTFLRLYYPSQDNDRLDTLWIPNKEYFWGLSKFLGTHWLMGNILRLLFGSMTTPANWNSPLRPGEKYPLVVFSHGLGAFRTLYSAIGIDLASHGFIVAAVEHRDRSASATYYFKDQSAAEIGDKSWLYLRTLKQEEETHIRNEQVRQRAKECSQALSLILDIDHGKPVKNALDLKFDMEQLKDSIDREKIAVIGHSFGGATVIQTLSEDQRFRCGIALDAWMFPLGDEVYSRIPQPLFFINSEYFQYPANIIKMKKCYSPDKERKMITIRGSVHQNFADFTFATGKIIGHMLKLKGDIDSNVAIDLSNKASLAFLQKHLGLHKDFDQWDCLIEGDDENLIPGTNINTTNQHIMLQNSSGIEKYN
PAFAH2 FP inh – PAFAH2 enzyme inhibitors, primary screen, biochemical, fluorescence polarization, human; 340,000 compounds, 0.99% hits; Platelet-activating factor acetylhydrolase 2, cytoplasmic (Homo sapiens), Q99487; AID 492956, 2010; recombinant PAFAH2, FP-rhodamine activity probe; inhibition, % at 3.39 µM;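 active = inhibition above the mean over all tested compounds plus 3 SD, cut at about 30% in these data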;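 also: inhibitors block probe labeling of enzyme so polarization drops; 0% = enzyme with DMSO and 100% = wells lacking PAFAH2 protein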
PAFAH1B2 inh – PAFAH1B2 enzyme inhibitors, primary screen, biochemical, fluorescence polarization, human | Platelet-activating factor acetylhydrolase IB subunit alpha2 (Homo sapiens), P68402 | recombinant PAFAH1B2, FP-rhodamine activity probe | inhibition, % at 3.39 µM | 340,000 compounds, 1.2% hits;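 active = inhibition above the mean of all tested compounds plus 3 SD, cut at about 24% in these data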;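 also: 0% = enzyme with DMSO and 100% = wells lacking PAFAH1B2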
* = called active by the depositor.

Results for O=C(NCc1ccccc1)C1(C(=O)C2CC2)CC(c2ccccc2C(F)(F)F)=NO1 (configuration not stated) ?
mABHD4 FP: 0.8

What do the screens show for `Cc1cccc(OCC(=O)N/N=C/C=C/c2ccco2)c1`?
HTRA1 inhibitor: -1.9; PAFAH1B3 inh: -2.6; mABHD4 FP: 3.7; pPAFAH inh: 29.9*; PAFAH2 FP inh: 5.2; PAFAH1B2 inh: -0.2

What do the screens show for `CN1CCN(CC/C=C2/c3ccccc3Sc3ccc(S(=O)(=O)N(C)C)cc32)CC1`?
HTRA1 inhibitor: 4.2; PAFAH1B3 inh: 5.9; mABHD4 FP: -2.4; pPAFAH inh: 24.9*; PAFAH2 FP inh: 10.1; PAFAH1B2 inh: 0.3

Results for CCCC(CCC)=NNc1ccc(S(=O)(=O)Nc2ccccc2OC)cc1[N+](=O)[O-] ?
HTRA1 inhibitor: -4.7; PAFAH1B3 inh: 5.0; mABHD4 FP: 2.9; pPAFAH inh: -1.1; PAFAH2 FP inh: -2.2; PAFAH1B2 inh: 1.1

Results for Cc1ccc(S(=O)(=O)N2CCC(=O)N(C(COC(=O)Nc3ccccc3)Cc3ccccc3)CC2)cc1 (configuration not stated) ?
HTRA1 inhibitor: -39.7; PAFAH1B3 inh: 5.8; mABHD4 FP: -2.2; pPAFAH inh: 7.1; PAFAH2 FP inh: 4.3; PAFAH1B2 inh: 34.8*

Results for COCCCN(C(=S)NC(=O)c1ccc(C(C)(C)C)cc1)c1c(N)n(Cc2ccccc2)c(=O)[nH]c1=O ?
HTRA1 inhibitor: -14.0; PAFAH1B3 inh: 5.1; mABHD4 FP: 10.7; pPAFAH inh: 7.8; PAFAH2 FP inh: 9.1; PAFAH1B2 inh: 27.4*

What do the screens show for `O=C(OCCOc1cccc(Cl)c1)c1cc(S(=O)(=O)N2CCOCC2)ccc1F`?
HTRA1 inhibitor: -17.1; PAFAH1B3 inh: 9.8; mABHD4 FP: -5.4; pPAFAH inh: 31.0*; PAFAH2 FP inh: 5.4; PAFAH1B2 inh: 2.1

How did CCC(C)Nc1nc(N)c([N+](=O)[O-])c(Nc2cc(OC)ccc2OC)n1 (configuration not stated) do in these assays?
HTRA1 inhibitor: -26.5; PAFAH1B3 inh: 9.2; mABHD4 FP: 11.2; pPAFAH inh: 29.1*; PAFAH2 FP inh: 13.2; PAFAH1B2 inh: 5.9

Results for C=CCN1[C@H](Cc2ccccc2)COc2cc(F)ccc2S1(=O)=O ?
mABHD4 FP: -2.9

Results for COCCn1c(-c2ccc(-c3ccc([N+](=O)[O-])cc3Br)o2)nc2c1c(=O)[nH]c(=O)n2CC(C)C ?
HTRA1 inhibitor: 3.2; PAFAH1B3 inh: 5.7; mABHD4 FP: 9.0; pPAFAH inh: 28.6*; PAFAH2 FP inh: 8.1; PAFAH1B2 inh: 0.9

What do the screens show for `O=C(COC(=O)c1c(Cl)cccc1Cl)NC1CCCCC1`?
HTRA1 inhibitor: -7.1; PAFAH1B3 inh: 8.5; mABHD4 FP: -1.1; pPAFAH inh: 5.6; PAFAH2 FP inh: 8.5; PAFAH1B2 inh: 4.1

What do the screens show for `Cc1cc(C)c(NC(=O)CNC(=O)COC(=O)/C=C/c2cccs2)c(C)c1`?
HTRA1 inhibitor: 0.2; PAFAH1B3 inh: 8.0; mABHD4 FP: 3.8; pPAFAH inh: 26.8*; PAFAH2 FP inh: 8.1; PAFAH1B2 inh: 5.2

How did CC(=O)Nc1ccc(C(=O)OCc2ccc(Br)cc2)cc1 do in these assays?
HTRA1 inhibitor: -24.7; PAFAH1B3 inh: 0.6; mABHD4 FP: -23.4; pPAFAH inh: 0.3; PAFAH2 FP inh: 34.1*; PAFAH1B2 inh: 26.5*

What do the screens show for `NC(=S)N/N=C/c1ccc2ccccc2c1`?
HTRA1 inhibitor: 0.7; PAFAH1B3 inh: -1.8; mABHD4 FP: -0.8; pPAFAH inh: -4.3; PAFAH2 FP inh: 0.4; PAFAH1B2 inh: 3.7

What do the screens show for `Oc1ccc(/C=N/Nc2ccc3ccccc3c2)c(O)c1`?
HTRA1 inhibitor: 28.0; PAFAH1B3 inh: 12.3; mABHD4 FP: 17.3; pPAFAH inh: 25.3*; PAFAH2 FP inh: 5.4; PAFAH1B2 inh: 2.3

What do the screens show for `NC(=O)C(CC(=O)O)NC(=O)[C@@H]1CCCNc2c(I)cc([N+](=O)[O-])cc2C(=O)N[C@@H](CO)C(=O)N[C@@H](Cc2ccc(O)cc2)C(=O)N1` (some centres not stated)?
HTRA1 inhibitor: -5.0; PAFAH1B3 inh: 7.3; pPAFAH inh: 26.3*; PAFAH2 FP inh: -1.5; PAFAH1B2 inh: 8.3

How did O=C(Nc1ccccc1C(F)(F)F)c1cc(S(=O)(=O)N2CCC3(CC2)OCCO3)ccc1F do in these assays?
HTRA1 inhibitor: -9.1; PAFAH1B3 inh: 0.1; mABHD4 FP: 0.9; pPAFAH inh: 7.4; PAFAH2 FP inh: 5.8; PAFAH1B2 inh: 24.5*

What do the screens show for `CC(NC(=O)CSc1n[nH]c(=O)[nH]c1=O)C1CC2CCC1C2` (configuration not stated)?
HTRA1 inhibitor: 3.9; PAFAH1B3 inh: 4.7; mABHD4 FP: 2.1; pPAFAH inh: 0.2; PAFAH2 FP inh: -3.0; PAFAH1B2 inh: 26.9*

What do the screens show for `CC(NCc1ccc(OCc2ccc(Cl)cc2)cc1)C(O)c1ccccc1` (configuration not stated)?
HTRA1 inhibitor: 1.5; PAFAH1B3 inh: 7.3; mABHD4 FP: 18.1; pPAFAH inh: 4.8; PAFAH2 FP inh: -1.8; PAFAH1B2 inh: 63.6*

Results for C[C@@H]1C=C(C(=O)NCc2nc3ccccc3[nH]2)O[C@H](OCc2ccc(CO)cc2)C1 ?
HTRA1 inhibitor: -2.2; PAFAH1B3 inh: -1.9; mABHD4 FP: -1.8; pPAFAH inh: -4.4; PAFAH2 FP inh: 7.1; PAFAH1B2 inh: 3.9

Results for Cc1ccc(NC(=O)Nc2ccc3c(c2)[C@]2(CC(=O)N(CC(C)C)C2c2ccccc2)C(=O)N3C)cc1Cl (some centres not stated) ?
mABHD4 FP: 1.2

How did COc1cc(C2CC(=O)N3CN(c4ccccc4C)CSC3=C2C#N)cc(OC)c1OC (configuration not stated) do in these assays?
mABHD4 FP: 8.4; pPAFAH inh: 13.6

How did O=C1C[C@H](C(=O)Nc2ccc(Cl)cc2)[C@@H](c2ccccc2)O1 do in these assays?
mABHD4 FP: 1.8

What do the screens show for `Cc1ccc(CS/C(Nc2ccccc2C)=C(\C#N)C(=O)NCc2ccco2)c(C)c1`?
HTRA1 inhibitor: -43.3; PAFAH1B3 inh: 1.0; mABHD4 FP: -12.8; pPAFAH inh: 28.2*; PAFAH2 FP inh: -10.5; PAFAH1B2 inh: -1.7

What do the screens show for `COc1ccc(C(=O)OCC(=O)c2c(N)n(C)c(=O)n(C)c2=O)cc1OC`?
HTRA1 inhibitor: 3.3; PAFAH1B3 inh: 5.7; mABHD4 FP: 3.5; pPAFAH inh: 5.3; PAFAH2 FP inh: 5.0; PAFAH1B2 inh: 5.0

What do the screens show for `COc1ccc2[nH]c(C(=O)O)c(NS(=O)(=O)c3ccc(F)cc3)c2c1`?
HTRA1 inhibitor: 3.1; PAFAH1B3 inh: 8.0; mABHD4 FP: 2.6; pPAFAH inh: 3.9; PAFAH2 FP inh: 5.5; PAFAH1B2 inh: 27.2*

What do the screens show for `CCOC(=O)CC[C@@]1(C(=O)OCC)C[C@@H](CC(=O)NCCc2ccccc2OC)C(=O)N2CCCC=C21`?
mABHD4 FP: -3.9

Results for O=C(N/N=C/c1ccc([N+](=O)[O-])o1)c1cc2ccccc2o1 ?
HTRA1 inhibitor: 28.4; PAFAH1B3 inh: 10.5; mABHD4 FP: 29.2; pPAFAH inh: 30.4*; PAFAH2 FP inh: 1.8; PAFAH1B2 inh: 7.4

Results for O=S1(=O)c2ccc(Br)cc2OC[C@H](Cc2ccccc2)N1Cc1cn(Cc2ccc(Br)cc2)nn1 ?
mABHD4 FP: -2.4
